Tests used:
[1] = folding enthalpy; higher = less favourable; fluorescence melt of hairpins on a sequencing array, two-state fit; details: sodium 0.088 M
Summary of the method: (§1)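 Cy3 fluorescence of library hairpins on a sequenced MiSeq flow cell, with annealed Cy3 and quencher oligos, was imaged in 50 mM Na-HEPES pH 8.0, 25 mM NaCl in 2.5 °C steps up to 60 °C. Signals were normalised to pre-quench Cy3 and to control variants. Melting temperature and folding enthalpy came from bootstrapped two-state fits, inverse-variance combined over four replicates. Fitted temperatures were raised by 9.35 °C to match UV melts.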

[2] = melting temperature; fluorescence melt of hairpins on a sequencing array, two-state fit, raised by 9.35 °C to match UV melts; details: sodium 0.088 M
Summary of the method: as §1

Row | Sequence | folding enthalpy [1] | Tm [2]
1 | GAGCTTGGAAACAAGCTC (((((((....))))))) | -147 kJ/mol | 67.8 °C
2 | GAGGAACCGAAAGGTCTC (((..(((....)))))) | -64.5 kJ/mol | 35.2 °C
3 | GAGGAAGGAAACTTCTTC ((.((((....)))).)) | -70 kJ/mol | 33.9 °C
4 | GAGGACCGAAAGGTCTC (((.(((....)))))) | -45.7 kJ/mol | 46.5 °C
5 | GAGGACGAAAGTCGTCTC ((((((....)))..))) | -120 kJ/mol | 52.2 °C
6 | GAGGACGAAAGTCTGCTC ((((((....)))..))) | -60.1 kJ/mol | 39.2 °C
7 | GAGGACGGAAACGTTCTC (((.(((....))).))) | -175 kJ/mol | 51.6 °C
8 | GAGGAGGGAAACTTCCTC (((((.(....).))))) | -107 kJ/mol | 41.9 °C
9 | GAGGATGGAAACGTCCTC (((((.(....).))))) | -146 kJ/mol | 49.6 °C
10 | GAGGCACCGAAAGGTCTC (((..(((....)))))) | -48.1 kJ/mol | 31.3 °C
11 | GAGGCAGCGAAAGCTCTC (((..(((....)))))) | -42.8 kJ/mol | 31.8 °C
12 | GAGGCCGAAAGGCACCTC ((((((....)))..))) | -36.7 kJ/mol | 40 °C
13 | GAGGCCGAAAGGCATCTC ((((((....)))..))) | -71.4 kJ/mol | 68.4 °C
14 | GAGGCCGCGAAAGCGCTC (((..(((....)))))) | -53.4 kJ/mol | 35 °C
15 | GAGGCTGGAAACAACCTC ((((.((....)).)))) | -122 kJ/mol | 41.8 °C
16 | GAGGCTGGAAACAGCCCC (.(((((....))))).) | -36.3 kJ/mol | 46.1 °C
17 | GAGGCTGGAAACAGTCTC (((.(((....))).))) | -150 kJ/mol | 52.6 °C
18 | GAGGGAGCGAAAGCTCTC (((..(((....)))))) | -39.2 kJ/mol | 42.8 °C
19 | GAGGGAGGAAACTCCCCC (.(((((....))))).) | -43.8 kJ/mol | 41.9 °C
20 | GAGGGCACGAAAGTGCTC (((..(((....)))))) | -31 kJ/mol | 44 °C
21 | GAGGGCGAAAGCCCACTC ((((((....)))..))) | -44.2 kJ/mol | 55.6 °C
22 | GAGGGCGGAAACGCCCCC (.(((((....))))).) | -24.4 kJ/mol | 45.8 °C
23 | GAGGGGGAAACCCCTC ((((((....)))))) | -126 kJ/mol | 65.4 °C

Row | Sequence | folding enthalpy [1] | Tm [2]
24 | GAGGGTGAAAACCCTC ((((((....)))))) | -136 kJ/mol | 64.2 °C
25 | GAGGGTGGAAACACCCTC (((((((....))))))) | -146 kJ/mol | 68.7 °C
26 | GAGGGTGGAAACACTCTC (((.(((....))).))) | -125 kJ/mol | 52.3 °C
27 | GAGGGTGGAAACGCCCTC (((((.(....).))))) | -185 kJ/mol | 57.6 °C
28 | GAGGGTGGAAACGTCCTC ((((..(....)..)))) | -99.9 kJ/mol | 35.1 °C
29 | GAGGTAGGAAACTATCTC (((.(((....))).))) | -111 kJ/mol | 38.7 °C
30 | GAGGTCGGAAACGATCTC (((.(((....))).))) | -183 kJ/mol | 52.5 °C
31 | GAGGTCGGAAACGGCTTC ((.(.((....)).).)) | -85.8 kJ/mol | 36.1 °C
32 | GAGGTGAAAACCTC (((((....))))) | -94.9 kJ/mol | 53.3 °C
33 | GAGGTGCCGAAAGGCCTC (((..(((....)))))) | -45.1 kJ/mol | 37.5 °C
34 | GAGGTGGCGAAAGCCCTC (((..(((....)))))) | -60.4 kJ/mol | 43.7 °C
35 | GAGGTGGGAAACCATCTC (((.(((....))).))) | -131 kJ/mol | 47.7 °C
36 | GAGGTTGGAAACGACCTC (((((.(....).))))) | -144 kJ/mol | 51.3 °C
37 | GAGTAACGAAAGTTCCTC (((.(((....))).))) | -82.7 kJ/mol | 38 °C
38 | GAGTAAGAAATTACTC ((((((....)))))) | -103 kJ/mol | 40.1 °C
39 | GAGTAAGGAAACCTACTC (((((.(....).))))) | -111 kJ/mol | 33.2 °C
40 | GAGTAAGGAAACTCACTC ((((.((....)).)))) | -61.9 kJ/mol | 24.8 °C
41 | GAGTACGGAAACGCACTC ((((.((....)).)))) | -132 kJ/mol | 45.3 °C
42 | GAGTACGGAAACGTATTC ((.((((....)))).)) | -102 kJ/mol | 41.6 °C
43 | GAGTACGGAAACGTGCTC (((.(((....))).))) | -204 kJ/mol | 53.8 °C
44 | GAGTATGGAAACATGCTC (((.(((....))).))) | -143 kJ/mol | 46.8 °C
45 | GAGTCACGAAAGTGTCTC (((.(((....))).))) | -126 kJ/mol | 49.8 °C
46 | GAGTCAGCGAAAGCTCTC (((..(((....)))))) | -49.4 kJ/mol | 30.1 °C

Row | Sequence | folding enthalpy [1] | Tm [2]
47 | GAGTCAGGAAACTGACCC (.(((((....))))).) | -56 kJ/mol | 40.5 °C
48 | GAGTCAGGAAACTGACTC (((((((....))))))) | -155 kJ/mol | 62.6 °C
49 | GAGTCCGAAAGGACGCTC ((((((....)))..))) | -57 kJ/mol | 64.2 °C
50 | GAGTCCGAAAGGAGACTC ((((((....)))..))) | -91.5 kJ/mol | 44.9 °C
51 | GAGTCCGAAAGGAGCTC ((((((....))).))) | -92.2 kJ/mol | 47.2 °C
52 | GAGTCCGAAAGGATACTC ((((((....)))..))) | -74.9 kJ/mol | 38.6 °C
53 | GAGTCCGGAAACGGGCTC (((.(((....))).))) | -138 kJ/mol | 63.3 °C
54 | GAGTCGGGAAACCGATTC ((.((((....)))).)) | -105 kJ/mol | 47.7 °C
55 | GAGTCGGGAAACCGGCTC (((.(((....))).))) | -139 kJ/mol | 61.1 °C
56 | GAGTCTGGAAACGGACTC (((((.(....).))))) | -169 kJ/mol | 52.3 °C
57 | GAGTGACGAAAGTCCCTC (((.(((....))).))) | -102 kJ/mol | 45.1 °C
58 | GAGTGAGGAAACTCATTC ((.((((....)))).)) | -98.4 kJ/mol | 38.5 °C
59 | GAGTGCGAAAGCAGGCTC ((((((....)))..))) | -70 kJ/mol | 48.3 °C
60 | GAGTGCGGAAACGCATTC ((.((((....)))).)) | -99.5 kJ/mol | 51.9 °C
61 | GAGTGGCGAAAGCCTCTC (((.(((....))).))) | -101 kJ/mol | 53.6 °C
62 | GAGTGTGCGAAAGCACTC (((..(((....)))))) | -39.3 kJ/mol | 37.8 °C
63 | GAGTGTGGAAACATACTC ((((.((....)).)))) | -133 kJ/mol | 45.9 °C
64 | GAGTTACCGAAAGGTCTC (((..(((....)))))) | -70.7 kJ/mol | 29.4 °C
65 | GAGTTACGAAAGTATCTC (((.(((....))).))) | -109 kJ/mol | 41.4 °C
66 | GAGTTAGGAAACTAGCTC (((.(((....))).))) | -121 kJ/mol | 40.4 °C
67 | GAGTTAGGAAACTGACTC ((((.((....)).)))) | -153 kJ/mol | 42.4 °C
68 | GAGTTCGAAAGAACTC ((((((....)))))) | -159 kJ/mol | 66.2 °C
69 | GAGTTCGCGAAAGCGCTC (((..(((....)))))) | -28.4 kJ/mol | 25.9 °C

Row | Sequence | folding enthalpy [1] | Tm [2]
70 | GAGTTCGGAAACGAACCC (.(((((....))))).) | -55.6 kJ/mol | 41.5 °C
71 | GAGTTCGGAAACGAGTTC ((..(((....)))..)) | -41 kJ/mol | 30.7 °C
72 | GAGTTCGGAAACGGACTC ((((.((....)).)))) | -181 kJ/mol | 52 °C
73 | GAGTTGGGAAACCAGCTC (((.(((....))).))) | -145 kJ/mol | 48.9 °C
74 | GAGTTGGGAAACTAACTC (((((.(....).))))) | -130 kJ/mol | 43.6 °C
75 | GAGTTTCCGAAAGGACTC (((..(((....)))))) | -55.8 kJ/mol | 30 °C
76 | GAGTTTGGAAACGAACTC (((((.(....).))))) | -152 kJ/mol | 47.1 °C
77 | GATAAAGAAATTTATC ((((((....)))))) | -66.4 kJ/mol | 27.6 °C
78 | GATAAAGGAAACTTTGTC ((.((((....)))).)) | -58.8 kJ/mol | 32.2 °C
79 | GATAAGACGAAAGTCATC (((..(((....)))))) | -63.7 kJ/mol | 26.7 °C
80 | GATAAGCCGAAAGGCATC (((..(((....)))))) | -38.5 kJ/mol | 32 °C
81 | GATAATGGAAACATTACC (.(((((....))))).) | -38.7 kJ/mol | 22.6 °C
82 | GATACAGGAAACTGCATC (((.(((....))).))) | -119 kJ/mol | 33.6 °C
83 | GATACCACGAAAGTGATC (((..(((....)))))) | -37.9 kJ/mol | 21.2 °C
84 | GATACCCGAAAGGGGATC (((.(((....))).))) | -126 kJ/mol | 60 °C
85 | GATACCGAAAGGTAAATC ((((((....)))..))) | -56.4 kJ/mol | 28.7 °C
86 | GATACCGAAAGGTAATC ((((((....))).))) | -79 kJ/mol | 39 °C
87 | GATACCGAAAGGTAGATC ((((((....)))..))) | -76.5 kJ/mol | 44.6 °C
88 | GATACGGAAACGTATC ((((((....)))))) | -182 kJ/mol | 54 °C
89 | GATACTGAAAAGTATC ((((((....)))))) | -171 kJ/mol | 48.5 °C
90 | GATAGACGAAAGTCAATC (((.(((....))).))) | -94.3 kJ/mol | 41.2 °C
91 | GATAGACGAAAGTCATC (((.(((....)))))) | -64.3 kJ/mol | 38.4 °C

— the array DNA melting data of Ke et al. (doi:10.1101/2024.01.08.574731)
